ChEMBL document CHEMBL4392861, “Synthesis and evaluation of the HIF-1α inhibitory activities of novel ursolic acid tetrazole derivatives” (Bioorg Med Chem Lett, 2019)

Legend:
Type in all cases: cell-based
[1] = system: Hep 3B2; assay: Cytotoxicity against human Hep3B cells assessed as reduction in cell viability after 24 hrs by MTT assay
Outline: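 Hep3B cells exposed to compounds for 24 h under normoxic conditions; viability read by MTT assay; IC50 from mean ± SE, n=3.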

[2] = biological target: Hypoxia-inducible factor 1-alpha (Homo sapiens, UniProt Q16665); assay: Inhibition of hypoxia-induced HIF1alpha transcriptional activity in human Hep3B cells after 24 hrs in hypoxic condition by HRE-dependent dual luciferase reporter gene assay
Outline: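 Hep3B cells transiently co-transfected with pGL3-HRE-luciferase and pRL-CMV vectors, incubated 24 h, then treated with compounds for 24 h under hypoxia. Luciferase activity measured […]. IC50 given as mean ± SE, n=3.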

[3] = system: Hep 3B2; assay: Cytotoxicity against human Hep3B cells assessed as reduction in cell viability up to 30 uM after 24 hrs in presence of 20% O2 by MTT assay; settings: hep 3b2, 24 h
Outline: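 Hep3B cells treated with the indicated concentrations (up to 30 µM) for 24 h, then viability determined by MTT assay.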

C[C@H]1[C@H](C)CC[C@]2(C(=O)O)CC[C@]3(C)C(=CC[C@@H]4[C@@]5(C)CC(=C\c6ccc(Cl)cc6)/C(=N\NC(=N)N)C(C)(C)[C@@H]5CC[C@]43C)[C@H]12 showed an IC50 [1] greater than 100 µM and an IC50 [2] of 4 µM.

With C[C@H]1[C@H](C)CC[C@]2(C(=O)OCCCNc3cccc(-c4nnn[nH]4)c3)CC[C@]3(C)C(=CC[C@@H]4[C@@]5(C)CCC(=O)C(C)(C)[C@@H]5CC[C@]43C)[C@H]12 the IC50 [1] was greater than 100 µM and the IC50 [2] was greater than 100 µM.

C[C@H]1[C@H](C)CC[C@]2(C(=O)OCCCNc3nnn[nH]3)CC[C@]3(C)C(=CC[C@@H]4[C@@]5(C)CCC(=O)C(C)(C)[C@@H]5CC[C@]43C)[C@H]12 was tested, and the IC50 [1] was greater than 100 µM and the IC50 [2] was 16.7 µM.

For C[C@H]1[C@H](C)CC[C@]2(C(=O)OCCNc3nnn[nH]3)CC[C@]3(C)C(=CC[C@@H]4[C@@]5(C)CCC(=O)C(C)(C)[C@@H]5CC[C@]43C)[C@H]12, the IC50 [1] was greater than 100 µM and the IC50 [2] was 14.2 µM.

With C[C@H]1[C@H](C)CC[C@]2(C(=O)Nc3nnn[nH]3)CC[C@]3(C)C(=CC[C@@H]4[C@@]5(C)CC[C@H](OC(=O)C(F)(F)F)C(C)(C)[C@@H]5CC[C@]43C)[C@H]12 the IC50 [1] was 6.4 µM and the IC50 [2] was 1.6 µM.

C[C@H]1[C@H](C)CC[C@]2(C(=O)OCCCNc3cccc(-c4nnn[nH]4)c3)CC[C@]3(C)C(=CC[C@@H]4[C@@]5(C)CC[C@H](O)C(C)(C)[C@@H]5CC[C@]43C)[C@H]12 showed an IC50 [1] greater than 100 µM and an IC50 [2] of 13.2 µM.

In the case of C[C@H]1[C@H](C)CC[C@]2(C(=O)OCCCn3nnnc3-c3ccccc3)CC[C@]3(C)C(=CC[C@@H]4[C@@]5(C)CC[C@H](O)C(C)(C)[C@@H]5CC[C@]43C)[C@H]12, the IC50 [1] is reported as greater than 100 µM and the IC50 [2] is reported as 40 µM.

For C[C@H]1[C@H](C)CC[C@]2(C(=O)OCCn3nnnc3-c3ccccc3)CC[C@]3(C)C(=CC[C@@H]4[C@@]5(C)CC[C@H](O)C(C)(C)[C@@H]5CC[C@]43C)[C@H]12, the IC50 [1] was greater than 100 µM and the IC50 [2] was 18.1 µM.

Molecule C[C@H]1[C@H](C)CC[C@]2(C(=O)OCCCNc3ccccc3-c3nnn[nH]3)CC[C@]3(C)C(=CC[C@@H]4[C@@]5(C)CC[C@H](O)C(C)(C)[C@@H]5CC[C@]43C)[C@H]12 has an IC50 [1] greater than 100 µM and an IC50 [2] greater than 100 µM.

Work on C[C@H]1[C@H](C)CC[C@]2(C(=O)Nc3nnn[nH]3)CC[C@]3(C)C(=CC[C@@H]4[C@@]5(C)CC[C@H](O)C(C)(C)[C@@H]5CC[C@]43C)[C@H]12 yielded an IC50 [1] greater than 100 µM and an IC50 [2] of 13.3 µM.

In the case of C[C@H]1[C@H](C)CC[C@]2(C(=O)OCCNc3ccccc3-c3nnn[nH]3)CC[C@]3(C)C(=CC[C@@H]4[C@@]5(C)CC[C@H](O)C(C)(C)[C@@H]5CC[C@]43C)[C@H]12, the IC50 [1] is reported as greater than 100 µM and the IC50 [2] is reported as greater than 100 µM.

For CC(=O)O[C@H]1CC[C@]2(C)[C@H]3CC=C4[C@@H]5[C@@H](C)[C@H](C)CC[C@]5(C(=O)Nc5nnn[nH]5)CC[C@@]4(C)[C@]3(C)CC[C@H]2C1(C)C, the IC50 [1] was greater than 100 µM, the IC50 [2] was 4.7 µM and the inhibition [2] was “Dose-dependent effect”. For the same molecule, the Activity [3] was “Non-Toxic”.

With C[C@H]1[C@H](C)CC[C@]2(C(=O)Nc3nnn[nH]3)CC[C@]3(C)C(=CC[C@@H]4[C@@]5(C)CCC(=O)C(C)(C)[C@@H]5CC[C@]43C)[C@H]12 the IC50 [1] was greater than 100 µM and the IC50 [2] was 18.1 µM.

COc1ccc(-c2nnnn2CCOC(=O)[C@]23CC[C@@H](C)[C@H](C)[C@H]2C2=CC[C@@H]4[C@@]5(C)CC[C@H](O)C(C)(C)[C@@H]5CC[C@@]4(C)[C@]2(C)CC3)cc1 gave an IC50 [1] greater than 100 µM and an IC50 [2] greater than 100 µM.

C[C@H]1[C@H](C)CC[C@]2(C(=O)OCCCNc3ccc(-c4nnn[nH]4)cc3)CC[C@]3(C)C(=CC[C@@H]4[C@@]5(C)CCC(=O)C(C)(C)[C@@H]5CC[C@]43C)[C@H]12 showed an IC50 [1] greater than 100 µM and an IC50 [2] greater than 100 µM.

In the case of C[C@H]1[C@H](C)CC[C@]2(C(=O)OCCNc3ccc(-c4nnn[nH]4)cc3)CC[C@]3(C)C(=CC[C@@H]4[C@@]5(C)CC[C@H](O)C(C)(C)[C@@H]5CC[C@]43C)[C@H]12, the IC50 [1] is reported as greater than 100 µM and the IC50 [2] is reported as 26.2 µM.

For C[C@H]1[C@H](C)CC[C@]2(C(=O)OCCCn3nnnc3-c3ccc(Cl)cc3)CC[C@]3(C)C(=CC[C@@H]4[C@@]5(C)CC[C@H](O)C(C)(C)[C@@H]5CC[C@]43C)[C@H]12, the IC50 [1] was greater than 100 µM and the IC50 [2] was 7.5 µM.

Work on C[C@H]1[C@H](C)CC[C@]2(C(=O)OCCCNc3ccccc3-c3nnn[nH]3)CC[C@]3(C)C(=CC[C@@H]4[C@@]5(C)CCC(=O)C(C)(C)[C@@H]5CC[C@]43C)[C@H]12 yielded an IC50 [1] greater than 100 µM and an IC50 [2] greater than 100 µM.

With C[C@H]1[C@H](C)CC[C@]2(C(=O)OCCNc3cccc(-c4nnn[nH]4)c3)CC[C@]3(C)C(=CC[C@@H]4[C@@]5(C)CCC(=O)C(C)(C)[C@@H]5CC[C@]43C)[C@H]12 the IC50 [1] was greater than 100 µM and the IC50 [2] was greater than 100 µM.

C[C@H]1[C@H](C)CC[C@]2(C(=O)Nc3nnn[nH]3)CC[C@]3(C)C(=CC[C@@H]4[C@@]5(C)CC/C(=N\Nc6ccccc6)C(C)(C)[C@@H]5CC[C@]43C)[C@H]12 gave an IC50 [1] of 11.9 µM and an IC50 [2] of 2.2 µM.

COc1ccc(-c2nnnn2CCCOC(=O)[C@]23CC[C@@H](C)[C@H](C)[C@H]2C2=CC[C@@H]4[C@@]5(C)CC[C@H](O)C(C)(C)[C@@H]5CC[C@@]4(C)[C@]2(C)CC3)cc1 gave an IC50 [1] greater than 100 µM and an IC50 [2] of 27.4 µM.

Molecule C[C@H]1[C@H](C)CC[C@]2(C(=O)OCCNc3ccccc3-c3nnn[nH]3)CC[C@]3(C)C(=CC[C@@H]4[C@@]5(C)CCC(=O)C(C)(C)[C@@H]5CC[C@]43C)[C@H]12 has an IC50 [1] greater than 100 µM and an IC50 [2] greater than 100 µM.

Work on C[C@H]1[C@H](C)CC[C@]2(C(=O)OCCn3nnnc3-c3ccc(Cl)cc3)CC[C@]3(C)C(=CC[C@@H]4[C@@]5(C)CC[C@H](O)C(C)(C)[C@@H]5CC[C@]43C)[C@H]12 yielded an IC50 [1] greater than 100 µM and an IC50 [2] of 76.4 µM.

CCCC(=O)O[C@H]1CC[C@]2(C)[C@H]3CC=C4[C@@H]5[C@@H](C)[C@H](C)CC[C@]5(C(=O)Nc5nnn[nH]5)CC[C@@]4(C)[C@]3(C)CC[C@H]2C1(C)C gave an IC50 [1] of 4.7 µM and an IC50 [2] of 1.4 µM.

For C[C@H]1[C@H](C)CC[C@]2(C(=O)OCCn3nnnc3-c3ccc4c(c3)OCO4)CC[C@]3(C)C(=CC[C@@H]4[C@@]5(C)CC[C@H](O)C(C)(C)[C@@H]5CC[C@]43C)[C@H]12, the IC50 [1] was greater than 100 µM and the IC50 [2] was greater than 100 µM.

With C[C@H]1[C@H](C)CC[C@]2(C(=O)Nc3nnn[nH]3)CC[C@]3(C)C(=CC[C@@H]4[C@@]5(C)CC[C@H](OC(=O)c6ccccc6)C(C)(C)[C@@H]5CC[C@]43C)[C@H]12 the IC50 [1] was 18.5 µM and the IC50 [2] was 0.8 µM.

Molecule C[C@H]1[C@H](C)CC[C@]2(C(=O)O)CC[C@]3(C)C(=CC[C@@H]4[C@@]5(C)CC[C@H](O)C(C)(C)[C@@H]5CC[C@]43C)[C@H]12 [URSOLIC ACID] has an IC50 [2] greater than 100 µM.

C[C@H]1[C@H](C)CC[C@]2(C(=O)OCCNc3cccc(-c4nnn[nH]4)c3)CC[C@]3(C)C(=CC[C@@H]4[C@@]5(C)CC[C@H](O)C(C)(C)[C@@H]5CC[C@]43C)[C@H]12 was tested, and the IC50 [1] was greater than 100 µM and the IC50 [2] was 8.9 µM.

With C[C@H]1[C@H](C)CC[C@]2(C(=O)OCCCNc3ccc(-c4nnn[nH]4)cc3)CC[C@]3(C)C(=CC[C@@H]4[C@@]5(C)CC[C@H](O)C(C)(C)[C@@H]5CC[C@]43C)[C@H]12 the IC50 [1] was greater than 100 µM and the IC50 [2] was greater than 100 µM.

With C[C@H]1[C@H](C)CC[C@]2(C(=O)OCCCn3nnnc3-c3ccc4c(c3)OCO4)CC[C@]3(C)C(=CC[C@@H]4[C@@]5(C)CC[C@H](O)C(C)(C)[C@@H]5CC[C@]43C)[C@H]12 the IC50 [1] was greater than 100 µM and the IC50 [2] was 83 µM.

Molecule C[C@H]1[C@H](C)CC[C@]2(C(=O)OCn3ncn(-c4ccccc4)c3=O)CC[C@]3(C)C(=CC[C@@H]4[C@@]5(C)CC[C@H](O)C(C)(C)[C@@H]5CC[C@]43C)[C@H]12 has an IC50 [1] greater than 100 µM and an IC50 [2] of 36.9 µM.

With C[C@H]1[C@H](C)CC[C@]2(C(=O)OCCNc3ccc(-c4nnn[nH]4)cc3)CC[C@]3(C)C(=CC[C@@H]4[C@@]5(C)CCC(=O)C(C)(C)[C@@H]5CC[C@]43C)[C@H]12 the IC50 [1] was greater than 100 µM and the IC50 [2] was 18.1 µM.

With C[C@H]1[C@H](C)CC[C@]2(C(=O)OCCCNc3nnn[nH]3)CC[C@]3(C)C(=CC[C@@H]4[C@@]5(C)CC[C@H](O)C(C)(C)[C@@H]5CC[C@]43C)[C@H]12 the IC50 [1] was greater than 100 µM and the IC50 [2] was 10.3 µM.

In the case of C[C@H]1[C@H](C)CC[C@]2(C(=O)OCCNc3nnn[nH]3)CC[C@]3(C)C(=CC[C@@H]4[C@@]5(C)CC[C@H](O)C(C)(C)[C@@H]5CC[C@]43C)[C@H]12, the IC50 [1] is reported as greater than 100 µM and the IC50 [2] is reported as 8.5 µM.
